What was measured:
[1] = target: T1, Delta-type opioid receptor (Mus musculus, UniProt P32300); assay: Binding affinity towards mouse Opioid receptor delta 1 expressed in CHO cells of chinese hamster ovary was determined using [3H]-[…] as radioligand; type: cell-based
Outline: (§1)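 Competition binding against [3H]DPDPE on cloned mouse δ-opioid receptors stably expressed in CHO cells. Nonspecific binding defined with 10 μM unlabeled DPDPE. Peptidase inhibitors present (10 μM bestatin, 30 μM captopril, 50 μM L-leucyl-L-leucine) plus 3 mM Mg2+. Mean ± SEM from at least three separate assays.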

[2] = target: T2, Opioid receptors; mu/kappa/delta (Homo sapiens) (UniProt P41145+P41143+P35372); assay: Selectivity for kappa/Mu/Delta receptors was determined; 1/14/>377; type: protein assay
[3] = target: T3, Kappa-type opioid receptor (Rattus norvegicus, UniProt P34975); assay: Binding affinity towards rat Opioid receptor kappa 1 expressed in CHO cells of chinese hamster ovary was determined using [3H]diprenorphine as radioligand; type: cell-based
Outline: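 Cloned rat κ-opioid receptors stably expressed in CHO cells; affinity from competitive inhibition of [3H]diprenorphine binding. Nonspecific binding defined with 10 μM unlabeled Dyn A-(1-13)NH2. Assay buffer held 10 μM bestatin, 30 μM captopril, 50 μM L-leucyl-L-leucine and 3 mM Mg2+. Mean ± SEM, at least three separate assays.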

[4] = target: Kappa-type opioid receptor (Rattus norvegicus) (UniProt P34975); assay: Inhibition of Forskolin-Stimulated Adenylyl Cyclase in CHO cells expressing Opioid receptor kappa 1 at 10 uM relative to 100 nM Dyn A-(1-13)NH(2); type: functional, cell-based
Outline: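 Same κ-CHO forskolin (50 μM, 40 min, 37°) cyclic AMP assay, with phosphodiesterase and peptidase inhibitors. Maximal percent inhibition by peptide at 10 μM, expressed relative to the inhibition given by 100 nM Dyn A-(1-13)NH2. Cyclic AMP counts corrected for recovery using a [14C]cyclic AMP tracer.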

Mu-type opioid receptor = Mu-type opioid receptor (Rattus norvegicus, UniProt P33535); assay: Binding affinity towards rat Opioid receptor mu 1 expressed in CHO cells of chinese hamster ovary was determined using [3H]DAMGO; type: cell-based
Outline: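 [3H]DAMGO displacement on cloned rat μ-opioid receptors stably expressed in CHO cells. Nonspecific binding defined with 10 μM unlabeled DAMGO. Peptidase inhibitors (10 μM bestatin, 30 μM captopril, 50 μM L-leucyl-L-leucine) and 3 mM Mg2+ included. Mean ± SEM, at least three separate assays.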

[5] = target: T3, Kappa-type opioid receptor; assay: Inhibition of Forskolin-Stimulated Adenylyl Cyclase in CHO cells expressing Opioid receptor kappa 1; type: functional, cell-based
Outline: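 CHO cells stably expressing cloned rat κ-opioid receptors. Cultures incubated 40 min at 37° with 50 μM forskolin and varying peptide concentrations. Present: 50 μM RO20-1724 (phosphodiesterase inhibitor), plus 10 μM bestatin, 30 μM captopril and 50 μM L-leucyl-L-leucine. [3H]cyclic AMP counted, with [14C]cyclic AMP added for recovery correction. Mean ± SEM, generally n ≥ 3, some n = 2.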

[6] = target: T1, Delta-type opioid receptor; assay: Binding affinity towards mouse Opioid receptor delta 1 expressed in CHO cells of chinese hamster ovary was determined using [3H][…] as radioligand; type: cell-based; outline: as §1
[7] = target: T2, Opioid receptors; mu/kappa/delta (Homo sapiens); assay: Selectivity for kappa/Mu/Delta receptors was determined 1/1.7/90; type: protein assay
[8] = target: T2, Opioid receptors; mu/kappa/delta (Homo sapiens); assay: Selectivity for kappa/Mu/Delta receptors was determined; 1/44/765; type: protein assay

Sequence of Mu-type opioid receptor (P33535 whole entry): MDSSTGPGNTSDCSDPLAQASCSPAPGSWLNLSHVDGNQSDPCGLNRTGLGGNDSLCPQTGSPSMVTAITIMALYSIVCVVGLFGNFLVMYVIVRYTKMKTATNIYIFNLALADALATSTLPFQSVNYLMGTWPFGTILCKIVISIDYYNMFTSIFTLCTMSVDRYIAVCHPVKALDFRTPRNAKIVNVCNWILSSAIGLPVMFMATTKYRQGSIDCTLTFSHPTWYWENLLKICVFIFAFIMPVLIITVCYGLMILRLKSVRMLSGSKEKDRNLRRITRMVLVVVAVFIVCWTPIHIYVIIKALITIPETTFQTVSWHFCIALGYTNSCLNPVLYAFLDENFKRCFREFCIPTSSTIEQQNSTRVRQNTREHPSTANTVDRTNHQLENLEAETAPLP
Sequence of Kappa-type opioid receptor (Rattus norvegicus) (P34975 whole entry): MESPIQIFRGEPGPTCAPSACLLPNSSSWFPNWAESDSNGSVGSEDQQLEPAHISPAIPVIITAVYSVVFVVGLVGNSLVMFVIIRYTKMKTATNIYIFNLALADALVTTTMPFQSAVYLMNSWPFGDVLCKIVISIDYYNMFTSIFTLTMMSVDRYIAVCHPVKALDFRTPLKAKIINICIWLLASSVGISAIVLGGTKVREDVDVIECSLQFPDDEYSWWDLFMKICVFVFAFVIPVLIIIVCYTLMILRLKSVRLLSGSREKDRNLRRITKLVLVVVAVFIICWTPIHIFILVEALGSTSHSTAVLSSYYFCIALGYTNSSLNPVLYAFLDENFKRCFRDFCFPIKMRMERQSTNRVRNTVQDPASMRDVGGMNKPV
T3 sequence (P34975 whole entry): as above
T1 sequence (P32300 whole entry): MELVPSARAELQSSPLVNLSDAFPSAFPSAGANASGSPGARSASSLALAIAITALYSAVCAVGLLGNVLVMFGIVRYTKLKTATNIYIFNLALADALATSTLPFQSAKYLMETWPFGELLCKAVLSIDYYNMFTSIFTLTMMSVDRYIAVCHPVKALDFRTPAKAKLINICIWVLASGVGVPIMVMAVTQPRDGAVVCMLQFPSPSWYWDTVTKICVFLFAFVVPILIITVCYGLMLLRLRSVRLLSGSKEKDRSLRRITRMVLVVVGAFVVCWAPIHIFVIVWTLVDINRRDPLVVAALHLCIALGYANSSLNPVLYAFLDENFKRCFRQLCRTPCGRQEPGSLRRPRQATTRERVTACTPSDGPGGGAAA
T2 sequence (P35372 whole entry, looked up): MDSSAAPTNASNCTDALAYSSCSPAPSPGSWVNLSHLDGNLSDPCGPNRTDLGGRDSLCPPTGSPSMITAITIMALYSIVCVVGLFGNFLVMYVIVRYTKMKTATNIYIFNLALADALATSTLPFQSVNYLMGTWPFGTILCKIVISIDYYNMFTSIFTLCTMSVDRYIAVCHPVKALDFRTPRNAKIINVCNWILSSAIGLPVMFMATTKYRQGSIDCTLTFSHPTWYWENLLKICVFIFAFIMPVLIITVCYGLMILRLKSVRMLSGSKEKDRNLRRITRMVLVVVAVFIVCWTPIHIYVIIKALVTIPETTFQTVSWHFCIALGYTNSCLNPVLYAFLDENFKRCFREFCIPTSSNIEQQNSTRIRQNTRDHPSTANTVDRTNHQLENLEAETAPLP
T2 sequence (P41143 whole entry, looked up): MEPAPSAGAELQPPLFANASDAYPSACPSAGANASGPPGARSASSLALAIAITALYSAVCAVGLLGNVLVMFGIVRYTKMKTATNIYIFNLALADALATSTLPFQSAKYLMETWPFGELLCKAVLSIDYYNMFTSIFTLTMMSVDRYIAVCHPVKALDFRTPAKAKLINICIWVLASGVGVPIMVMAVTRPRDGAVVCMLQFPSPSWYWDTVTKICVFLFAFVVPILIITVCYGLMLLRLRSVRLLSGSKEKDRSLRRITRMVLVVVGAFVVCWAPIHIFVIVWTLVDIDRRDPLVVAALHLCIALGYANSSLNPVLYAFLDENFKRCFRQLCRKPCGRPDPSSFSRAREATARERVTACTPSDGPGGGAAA
T2 sequence (P41145 whole entry, looked up): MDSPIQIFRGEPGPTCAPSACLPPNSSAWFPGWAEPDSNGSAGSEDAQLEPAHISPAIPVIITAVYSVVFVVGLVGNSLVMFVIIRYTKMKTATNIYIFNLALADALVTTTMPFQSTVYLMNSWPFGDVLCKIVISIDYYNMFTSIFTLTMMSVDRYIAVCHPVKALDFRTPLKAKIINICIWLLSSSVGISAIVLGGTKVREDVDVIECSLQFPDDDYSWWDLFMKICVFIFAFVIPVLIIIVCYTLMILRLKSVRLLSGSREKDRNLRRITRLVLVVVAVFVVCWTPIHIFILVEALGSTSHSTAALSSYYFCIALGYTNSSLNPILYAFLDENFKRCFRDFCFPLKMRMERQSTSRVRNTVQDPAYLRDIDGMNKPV

Structure (SMILES) | Ki [1] [nM] | Ki [3] [nM] | Max response [4] [%] | Ki (Mu-type opioid receptor) [nM] | EC50 [5] [nM] | Ki ([1]; cho) [nM] | Ki (Mu-type opioid receptor; cho) [nM] | EC50 ([5]; cho) [nM] | also measured
CC(C)C[C@H](NC(=O)C1(NC(=O)CNC(=O)CNC(=O)[C@@H](N)Cc2ccc(O)cc2)Cc2ccccc2C1)C(=O)N[C@@H](CCCN=C(N)N)C(=O)N[C@@H](CCCN=C(N)N)C(=O)N[C@H](C)C(=O)N[C@@H](CCCN=C(N)N)C(=O)N1CCC[C@H]1C(=O)N[C@@H](CCCCN)C(N)=O | > 10000 | 26.5 | 39 | 364 |  |  |  |  | Ki ratio [2]: kappa/mu/delta
CC(C)C[C@H](NC(=O)[C@]1(NC(=O)CNC(=O)CNC(=O)[C@@H](N)Cc2ccc(O)cc2)CCc2ccccc2C1)C(=O)N[C@@H](CCCNC(=N)N)C(=O)N[C@@H](CCCNC(=N)N)C(=O)N[C@H](C)C(=O)N[C@@H](CCCNC(=N)N)C(=O)N1CCC[C@H]1C(=O)N[C@@H](CCCCN)C(N)=O | > 10000 | 9.54 |  | 88.3 | 573 |  |  |  | 
CC(C)C[C@H](NC(=O)[C@H](CCc1ccccc1)NC(=O)CNC(=O)CNC(=O)[C@@H](N)Cc1ccc(O)cc1)C(=O)N[C@@H](CCCN=C(N)N)C(=O)N[C@@H](CCCN=C(N)N)C(=O)N[C@H](C)C(=O)N[C@@H](CCCN=C(N)N)C(=O)N1CCC[C@H]1C(=O)N[C@@H](CCCCN)C(N)=O | 5570 | 1.73 | 100 | 47 | 46.9 |  |  |  | 
CC(C)C[C@H](NC(=O)[C@@H](Cc1ccccc1)NC(=O)CNC(=O)CNC(=O)[C@@H](N)Cc1ccc(O)cc1)C(=O)N[C@@H](CCCN=C(N)N)C(=O)N[C@@H](CCCN=C(N)N)C(=O)N[C@H](C)C(=O)N[C@@H](CCCN=C(N)N)C(=O)N1CCC[C@H]1C(=O)N[C@@H](CCCCN)C(N)=O |  |  | 100 |  |  | 6.57 | 4.2 | 1.24 | Ki ([3]; cho): 0.11 nM
CC(C)C[C@H](NC(=O)[C@H](Cc1ccccc1)NC(=O)CNC(=O)CNC(=O)[C@@H](N)Cc1ccc(O)cc1)C(=O)N[C@@H](CCCN=C(N)N)C(=O)N[C@@H](CCCN=C(N)N)C(=O)N[C@H](C)C(=O)N[C@@H](CCCN=C(N)N)C(=O)N1CCC[C@H]1C(=O)N[C@@H](CCCCN)C(N)=O |  | 8.91 | 73 | 123 | 515 |  |  |  | Ki [6]: > 10000 nM
CC(C)C[C@H](NC(=O)[C@@H]1Cc2ccccc2CN1C(=O)CNC(=O)CNC(=O)[C@@H](N)Cc1ccc(O)cc1)C(=O)N[C@@H](CCCNC(=N)N)C(=O)N[C@@H](CCCNC(=N)N)C(=O)N[C@H](C)C(=O)N[C@@H](CCCNC(=N)N)C(=O)N1CCC[C@H]1C(=O)N[C@@H](CCCCN)C(N)=O | 3590 | 4.69 |  | 206 | 29.4 |  |  |  | 
CC(C)C[C@H](NC(=O)[C@@](C)(Cc1ccccc1)NC(=O)CNC(=O)CNC(=O)[C@@H](N)Cc1ccc(O)cc1)C(=O)N[C@@H](CCCN=C(N)N)C(=O)N[C@@H](CCCN=C(N)N)C(=O)N[C@H](C)C(=O)N[C@@H](CCCN=C(N)N)C(=O)N1CCC[C@H]1C(=O)N[C@@H](CCCCN)C(N)=O |  |  | 100 |  |  | 157 | 3.24 | 36.5 | Ki ([3]; cho): 3.2 nM
CC(C)C[C@H](NC(=O)[C@@H](CCc1ccccc1)NC(=O)CNC(=O)CNC(=O)[C@@H](N)Cc1ccc(O)cc1)C(=O)N[C@@H](CCCN=C(N)N)C(=O)N[C@@H](CCCN=C(N)N)C(=O)N[C@H](C)C(=O)N[C@@H](CCCN=C(N)N)C(=O)N1CCC[C@H]1C(=O)N[C@@H](CCCCN)C(N)=O |  | 0.66 | 95 |  |  | 190 | 13.7 | 5.2 | 
CC(C)C[C@H](NC(=O)[C@@]1(NC(=O)CNC(=O)CNC(=O)[C@@H](N)Cc2ccc(O)cc2)CCc2ccccc2C1)C(=O)N[C@@H](CCCN=C(N)N)C(=O)N[C@@H](CCCN=C(N)N)C(=O)N[C@H](C)C(=O)N[C@@H](CCCN=C(N)N)C(=O)N1CCC[C@H]1C(=O)N[C@@H](CCCCN)C(N)=O | > 10000 | 0.89 | 96 | 32.9 | 72.4 |  |  |  | 
CC(C)C[C@H](NC(=O)[C@H](Cc1ccccc1)N(C)C(=O)CNC(=O)CNC(=O)[C@@H](N)Cc1ccc(O)cc1)C(=O)N[C@@H](CCCN=C(N)N)C(=O)N[C@@H](CCCN=C(N)N)C(=O)N[C@H](C)C(=O)N[C@@H](CCCN=C(N)N)C(=O)N1CCC[C@H]1C(=O)N[C@@H](CCCCN)C(N)=O |  |  |  |  |  | 56.1 | 1.03 | 3.56 | Ki ([3]; cho): 0.62 nM
CC(C)C[C@H](NC(=O)[C@]1(NC(=O)CNC(=O)CNC(=O)[C@@H](N)Cc2ccc(O)cc2)CCc2ccccc2C1)C(=O)N[C@@H](CCCN=C(N)N)C(=O)N[C@@H](CCCN=C(N)N)C(=O)N[C@H](C)C(=O)N[C@@H](CCCN=C(N)N)C(=O)N1CCC[C@H]1C(=O)N[C@@H](CCCCN)C(N)=O |  |  | 74 |  |  |  |  |  | 
CC(C)C[C@H](NC(=O)[C@@H](Cc1ccccc1)N(C)C(=O)CNC(=O)CNC(=O)[C@@H](N)Cc1ccc(O)cc1)C(=O)N[C@@H](CCCN=C(N)N)C(=O)N[C@@H](CCCN=C(N)N)C(=O)N[C@H](C)C(=O)N[C@@H](CCCN=C(N)N)C(=O)N1CCC[C@H]1C(=O)N[C@@H](CCCCN)C(N)=O |  |  | 99 |  |  |  |  |  | Ki ratio [7]: kappa/mu/delta
CC(C)C[C@H](NC(=O)[C@@H]1Cc2ccccc2CN1C(=O)CNC(=O)CNC(=O)[C@@H](N)Cc1ccc(O)cc1)C(=O)N[C@@H](CCCN=C(N)N)C(=O)N[C@@H](CCCN=C(N)N)C(=O)N[C@H](C)C(=O)N[C@@H](CCCN=C(N)N)C(=O)N1CCC[C@H]1C(=O)N[C@@H](CCCCN)C(N)=O |  |  | 91 |  |  |  |  |  | Ki ratio [8]: kappa/mu/delta

Reference: ChEMBL document CHEMBL1145081, “Effects of the substitution of Phe4 in the opioid peptide [D-Ala8]dynorphin A-(1-11)NH2” (J Med Chem, 2003)
